Data: article PMC6699892 (Inorganic chemistry, 2019)

Assay: Lipophilicity, modified shake flask octanol-water partition
Assay type: physicochemical
Conditions: chloride salts, 50 µM, 1-octanol/water, room temperature
Procedure, shortened: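 1-Octanol and water were mutually pre-saturated by shaking for 24 h at room temperature. Test compound at 50 µM in water-saturated octanol was mixed with an equal volume of octanol-saturated water, hand-shaken 200 times and centrifuged (11,000 rpm, 2 min). Each layer was quantified by absorbance against standard curves.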

## [Cl][Ru][Cl].c1ccc(-c2ccccn2)nc1.c1ccc(-c2ccccn2)nc1.c1ccc(-c2ccccn2)nc1 [[Ru(bpy)3]Cl2, reference compound]
  Octanol-water partition coefficient (log Po/w): < −3
